This is an account of results in ChEMBL document CHEMBL4138269, “Dual NAMPT/HDAC Inhibitors as a New Strategy for Multitargeting Antitumor Drug Discovery” (ACS Med Chem Lett, 2018).

Active and inactive are the calls of the source. The rule behind the calls is not given here.

In series [1] the target is T1, Nicotinamide phosphoribosyltransferase (Homo sapiens, UniProt P43490). The series can be described thus: Inhibition of NAMPT (unknown origin) using NAM as substrate incubated for 5 mins followed by substrate addition measured after 15 mins by fluorometric method.
Target sequence in this assay (P43490 whole entry): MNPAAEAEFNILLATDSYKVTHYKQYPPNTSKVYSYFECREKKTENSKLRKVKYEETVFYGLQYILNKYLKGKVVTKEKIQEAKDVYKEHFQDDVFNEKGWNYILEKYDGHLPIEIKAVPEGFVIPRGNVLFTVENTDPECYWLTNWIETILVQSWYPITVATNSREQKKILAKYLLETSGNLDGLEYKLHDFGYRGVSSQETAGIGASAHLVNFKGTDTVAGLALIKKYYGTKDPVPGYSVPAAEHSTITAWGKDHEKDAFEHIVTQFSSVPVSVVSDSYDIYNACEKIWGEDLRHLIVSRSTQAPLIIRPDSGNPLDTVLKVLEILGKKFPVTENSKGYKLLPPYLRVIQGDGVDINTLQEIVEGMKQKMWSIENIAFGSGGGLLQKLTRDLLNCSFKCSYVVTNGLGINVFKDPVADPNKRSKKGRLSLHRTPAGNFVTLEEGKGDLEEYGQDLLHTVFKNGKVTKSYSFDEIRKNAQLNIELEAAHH
Series [2] concerns the target T2, Histone deacetylase 1 (Homo sapiens, UniProt Q13547). The series can be described thus: Inhibition of recombinant full length human C-terminal His/flag-tagged HDAC1 expressed in baculovirus infected Sf9 insect cells after 30 mins by fluorescence assay.
For series [3], the system named is HCT-116. The series can be described thus: cells. The format is functional, cell-based. The note with it: Homo sapiens, HCT-116, 72 h.
For another series, the system named is A549. The series can be described thus: cells. The format is functional, cell-based. To be noted: Homo sapiens, A549, 72 h.
The next series relates to HepG2. As to the kind of experiment: cells. The class given is functional, cell-based. The note with it: Homo sapiens, HepG2, 72 h.
The target of series [4] is Histone deacetylase 3/NCoR1 (Homo sapiens, UniProt O15379). The series can be described thus: Inhibition of human recombinant HDAC3/GST-tagged NCOR1 DAD (397 to 503 residues) expressed in baculovirus expression system after 30 mins by fluorescence assay.
Sequence of Histone deacetylase 3/NCoR1 (O15379 whole entry, the tested form may be a part): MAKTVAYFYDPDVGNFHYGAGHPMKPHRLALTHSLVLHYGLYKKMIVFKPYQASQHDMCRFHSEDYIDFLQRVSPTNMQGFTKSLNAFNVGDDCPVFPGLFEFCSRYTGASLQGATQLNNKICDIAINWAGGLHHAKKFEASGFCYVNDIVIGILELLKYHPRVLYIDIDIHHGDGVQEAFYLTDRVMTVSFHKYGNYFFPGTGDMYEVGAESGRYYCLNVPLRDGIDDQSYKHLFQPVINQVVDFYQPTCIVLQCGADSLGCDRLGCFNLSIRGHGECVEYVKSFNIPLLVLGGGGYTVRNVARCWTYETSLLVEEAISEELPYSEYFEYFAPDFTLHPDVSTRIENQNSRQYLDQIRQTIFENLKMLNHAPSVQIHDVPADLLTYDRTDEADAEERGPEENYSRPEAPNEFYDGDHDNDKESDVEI
Sequence of Histone deacetylase 3/NCoR1 (O75376 whole entry, further chain, the tested form may be a part): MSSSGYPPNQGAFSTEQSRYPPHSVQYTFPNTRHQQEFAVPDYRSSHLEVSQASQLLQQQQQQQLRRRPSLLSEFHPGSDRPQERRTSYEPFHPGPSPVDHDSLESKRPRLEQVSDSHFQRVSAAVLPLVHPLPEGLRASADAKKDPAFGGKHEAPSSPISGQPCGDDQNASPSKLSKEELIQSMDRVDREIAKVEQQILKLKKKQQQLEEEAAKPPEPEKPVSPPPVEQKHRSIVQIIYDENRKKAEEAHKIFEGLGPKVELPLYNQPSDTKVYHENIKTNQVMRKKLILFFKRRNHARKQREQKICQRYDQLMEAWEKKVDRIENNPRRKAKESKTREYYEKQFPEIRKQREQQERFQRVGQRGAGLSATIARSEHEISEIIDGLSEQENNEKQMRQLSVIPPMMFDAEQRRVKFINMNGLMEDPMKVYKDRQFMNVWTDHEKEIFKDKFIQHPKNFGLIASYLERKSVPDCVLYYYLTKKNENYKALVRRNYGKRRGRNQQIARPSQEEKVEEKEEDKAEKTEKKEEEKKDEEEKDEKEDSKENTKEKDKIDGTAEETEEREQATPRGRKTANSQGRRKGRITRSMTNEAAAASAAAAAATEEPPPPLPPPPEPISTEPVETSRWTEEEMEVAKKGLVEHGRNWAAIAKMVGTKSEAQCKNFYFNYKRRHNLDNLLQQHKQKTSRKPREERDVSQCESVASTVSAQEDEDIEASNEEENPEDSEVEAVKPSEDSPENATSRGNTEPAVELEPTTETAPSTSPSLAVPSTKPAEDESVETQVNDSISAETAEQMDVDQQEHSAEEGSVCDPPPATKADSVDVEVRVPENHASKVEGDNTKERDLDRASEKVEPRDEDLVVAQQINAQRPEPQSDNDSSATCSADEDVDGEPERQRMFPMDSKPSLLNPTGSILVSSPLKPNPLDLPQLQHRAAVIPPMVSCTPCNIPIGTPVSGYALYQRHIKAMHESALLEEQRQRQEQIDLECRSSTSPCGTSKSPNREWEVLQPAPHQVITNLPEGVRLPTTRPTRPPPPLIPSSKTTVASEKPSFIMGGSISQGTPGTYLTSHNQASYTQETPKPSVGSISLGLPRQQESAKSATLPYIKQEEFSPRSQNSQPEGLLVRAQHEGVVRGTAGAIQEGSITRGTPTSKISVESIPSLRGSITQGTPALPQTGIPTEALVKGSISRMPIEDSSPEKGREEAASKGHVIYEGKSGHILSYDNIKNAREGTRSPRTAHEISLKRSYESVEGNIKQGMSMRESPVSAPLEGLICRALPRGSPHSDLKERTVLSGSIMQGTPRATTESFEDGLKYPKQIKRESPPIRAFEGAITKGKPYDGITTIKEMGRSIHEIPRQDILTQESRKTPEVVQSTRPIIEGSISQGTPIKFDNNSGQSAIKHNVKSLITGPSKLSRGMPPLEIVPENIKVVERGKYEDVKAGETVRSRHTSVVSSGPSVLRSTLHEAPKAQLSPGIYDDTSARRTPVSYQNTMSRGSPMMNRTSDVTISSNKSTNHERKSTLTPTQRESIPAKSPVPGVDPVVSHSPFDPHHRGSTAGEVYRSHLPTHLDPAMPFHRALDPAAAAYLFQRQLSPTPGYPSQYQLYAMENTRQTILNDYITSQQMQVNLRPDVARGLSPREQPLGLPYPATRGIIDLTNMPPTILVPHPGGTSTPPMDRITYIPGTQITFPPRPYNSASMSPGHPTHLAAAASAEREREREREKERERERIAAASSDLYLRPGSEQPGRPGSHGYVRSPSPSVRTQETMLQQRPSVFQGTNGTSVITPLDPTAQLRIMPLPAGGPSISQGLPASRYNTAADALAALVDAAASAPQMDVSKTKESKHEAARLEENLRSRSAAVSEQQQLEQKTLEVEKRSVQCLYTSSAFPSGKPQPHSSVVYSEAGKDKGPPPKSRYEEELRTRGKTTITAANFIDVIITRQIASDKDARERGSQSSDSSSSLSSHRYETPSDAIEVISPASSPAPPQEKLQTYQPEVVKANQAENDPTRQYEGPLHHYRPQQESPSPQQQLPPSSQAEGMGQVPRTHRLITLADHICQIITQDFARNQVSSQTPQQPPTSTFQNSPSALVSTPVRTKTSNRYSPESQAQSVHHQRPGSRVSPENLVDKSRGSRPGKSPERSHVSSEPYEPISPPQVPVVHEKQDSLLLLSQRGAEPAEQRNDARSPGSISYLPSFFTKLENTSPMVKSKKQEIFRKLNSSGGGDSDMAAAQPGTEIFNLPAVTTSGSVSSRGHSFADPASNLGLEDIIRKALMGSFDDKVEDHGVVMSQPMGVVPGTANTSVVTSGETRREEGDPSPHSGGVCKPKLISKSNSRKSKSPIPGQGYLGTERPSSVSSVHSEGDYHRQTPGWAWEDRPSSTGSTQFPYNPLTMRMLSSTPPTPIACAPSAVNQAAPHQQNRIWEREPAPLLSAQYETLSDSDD
In series [5] the target is T3, Protein deacetylase HDAC6 (Homo sapiens, UniProt Q9UBN7).
T3 sequence (Q9UBN7 whole entry): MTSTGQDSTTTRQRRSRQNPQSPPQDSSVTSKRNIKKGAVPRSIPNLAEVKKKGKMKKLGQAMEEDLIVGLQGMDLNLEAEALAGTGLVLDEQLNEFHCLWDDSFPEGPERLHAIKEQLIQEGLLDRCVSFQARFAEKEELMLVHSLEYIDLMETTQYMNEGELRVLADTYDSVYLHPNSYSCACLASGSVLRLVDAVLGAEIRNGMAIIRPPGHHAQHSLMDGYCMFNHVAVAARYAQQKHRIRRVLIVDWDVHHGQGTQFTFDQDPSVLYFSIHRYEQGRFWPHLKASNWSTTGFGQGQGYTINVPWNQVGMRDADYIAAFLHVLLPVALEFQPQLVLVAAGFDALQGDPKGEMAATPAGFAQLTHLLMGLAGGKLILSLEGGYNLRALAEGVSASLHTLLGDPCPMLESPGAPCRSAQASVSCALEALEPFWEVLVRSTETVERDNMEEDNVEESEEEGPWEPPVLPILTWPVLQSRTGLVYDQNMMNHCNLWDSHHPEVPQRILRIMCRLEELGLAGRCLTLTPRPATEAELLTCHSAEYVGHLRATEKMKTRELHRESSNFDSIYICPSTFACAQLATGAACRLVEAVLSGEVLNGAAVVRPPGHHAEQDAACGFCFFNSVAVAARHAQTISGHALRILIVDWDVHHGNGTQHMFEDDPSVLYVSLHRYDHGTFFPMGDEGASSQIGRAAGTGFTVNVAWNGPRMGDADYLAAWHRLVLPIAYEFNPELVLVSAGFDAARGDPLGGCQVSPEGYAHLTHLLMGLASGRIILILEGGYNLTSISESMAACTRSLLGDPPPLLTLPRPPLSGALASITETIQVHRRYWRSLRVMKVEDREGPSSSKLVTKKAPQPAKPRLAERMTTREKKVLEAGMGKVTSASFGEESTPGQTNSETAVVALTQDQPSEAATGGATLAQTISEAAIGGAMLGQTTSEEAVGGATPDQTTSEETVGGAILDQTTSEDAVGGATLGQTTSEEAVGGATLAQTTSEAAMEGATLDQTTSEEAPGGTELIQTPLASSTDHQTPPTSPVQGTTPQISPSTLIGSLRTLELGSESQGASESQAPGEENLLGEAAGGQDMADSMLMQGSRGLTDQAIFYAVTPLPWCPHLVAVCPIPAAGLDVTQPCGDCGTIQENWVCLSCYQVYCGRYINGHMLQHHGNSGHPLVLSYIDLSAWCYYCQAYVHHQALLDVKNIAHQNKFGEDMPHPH
The series can be described thus: Inhibition of recombinant human full length C-terminal flag-tagged HDAC6 expressed in baculovirus infected Sf9 insect cells after 30 mins by fluorescence assay.

Series [6] concerns the target T1, Nicotinamide phosphoribosyltransferase. The series can be described thus: Binding affinity to NAMPT in human HCT116 cells assessed as change in melting temperature at 10 uM after 3 hrs by CETSA. The format is cell-based.
Target sequence in this assay (P43490 whole entry, looked up): as the sequence (P43490 whole entry) above
The next series deals with Histone deacetylase 2 (Homo sapiens, UniProt Q92769).
Sequence of Histone deacetylase 2 (Q92769 whole entry): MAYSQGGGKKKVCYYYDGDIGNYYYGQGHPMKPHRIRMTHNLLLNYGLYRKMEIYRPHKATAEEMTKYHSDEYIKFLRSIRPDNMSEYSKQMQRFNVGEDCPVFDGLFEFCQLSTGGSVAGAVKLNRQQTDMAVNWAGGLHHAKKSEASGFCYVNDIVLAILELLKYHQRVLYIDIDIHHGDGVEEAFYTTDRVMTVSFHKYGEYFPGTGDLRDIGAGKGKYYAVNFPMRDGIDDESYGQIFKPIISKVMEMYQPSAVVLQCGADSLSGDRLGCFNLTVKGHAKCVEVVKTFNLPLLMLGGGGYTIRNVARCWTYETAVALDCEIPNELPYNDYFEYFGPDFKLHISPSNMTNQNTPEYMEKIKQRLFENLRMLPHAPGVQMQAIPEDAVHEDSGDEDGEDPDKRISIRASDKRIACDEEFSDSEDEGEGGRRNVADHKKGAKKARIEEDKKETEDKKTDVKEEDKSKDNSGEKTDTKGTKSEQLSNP
A further series addresses Histone deacetylase 4 (Homo sapiens, UniProt P56524). As to the kind of experiment: Inhibition of recombinant human N-terminal GST-tagged HDAC4 (612 to end residues) expressed in baculovirus infected Sf9 insect cells after 30 mins by fluorescence assay.
A further series deals with T4, Histone deacetylase 8 (Homo sapiens, UniProt Q9BY41).
T4 sequence (Q9BY41 whole entry): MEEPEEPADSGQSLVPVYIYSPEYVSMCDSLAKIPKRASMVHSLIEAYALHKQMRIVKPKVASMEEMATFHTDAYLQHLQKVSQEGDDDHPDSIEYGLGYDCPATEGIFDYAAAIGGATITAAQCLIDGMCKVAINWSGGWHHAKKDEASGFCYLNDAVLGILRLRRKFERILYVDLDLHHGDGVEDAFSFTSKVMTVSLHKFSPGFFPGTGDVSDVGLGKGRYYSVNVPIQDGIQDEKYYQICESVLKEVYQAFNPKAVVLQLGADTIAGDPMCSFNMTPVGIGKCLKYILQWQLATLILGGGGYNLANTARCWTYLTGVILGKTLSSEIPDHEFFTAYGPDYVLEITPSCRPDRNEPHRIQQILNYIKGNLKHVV
As to the kind of experiment: Inhibition of recombinant human full length C-terminal His-tagged HDAC8 expressed in baculovirus infected Sf9 insect cells after 30 mins by fluorescence assay.

For series [7], the target named is T5, Histone deacetylase (Homo sapiens) (UniProt Q13547+O15379+Q9UBN7+Q92769+Q9UQL6+Q8WUI4+Q9BY41+Q96DB2+P56524+Q9UKV0+Q969S8). As to the kind of experiment: Inhibition of HDAC in human HCT116 cells assessed as increase in acetyl-histone H3 level at 1 to 5 uM after 24 hrs by Western blot analysis. The format is cell-based. A digest of the protocol: (§1)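 HCT116 cells were treated for 24 h at 1 μM and 5 μM. Acetylated histone H3 and acetylated histone H4 were detected by Western blot.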
For orientation: In western blotting, separated proteins are transferred to a membrane and probed.

Series [8] addresses T5, Histone deacetylase (Homo sapiens). The series can be described thus: Inhibition of HDAC in human HCT116 cells assessed as increase in acetyl-histone H4 level at 1 to 5 uM after 24 hrs by Western blot analysis. The format is cell-based. The gist of the method:
as §1

Series [9] has as its target T1, Nicotinamide phosphoribosyltransferase. As to the kind of experiment: Inhibition of NAMPT in human HCT116 cells assessed as decrease in cellular NAD+ level after 24 hrs by MTT dye based spectrophotometric analysis. The format is cell-based. A digest of the protocol:
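HCT116 cells were exposed to a concentration series for 24 h. Cellular NAD+ level was measured and concentration–response curves were fitted.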
Target sequence in this assay (P43490 whole entry, looked up): as the sequence (P43490 whole entry) above
On the technique in general: Tetrazolium assays rely on reduction of a dye to a coloured formazan, in cell work by metabolically active cells.

The subject of series [10] is Mus musculus. As to the kind of experiment: Toxicity in BALB/C nude mouse xenografted with human HCT116 cells assessed as body weight loss at 25 mg/kg, ip bid administered for 21 consecutive days measured every 3 days. The format is organism-based. To be noted: in vivo, 72 h. The gist of the method: (§2)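 HCT116 tumour xenografts were grown in nude mice. Agents were given ip twice daily for 21 consecutive days. Tumour growth and body weight were followed. Tumour growth inhibition (TGI) and relative increment ratio (T/C) were derived. Data are mean ± standard deviation, compared with the control group by Student's t test.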
A general note: A xenograft is tissue or cells of one species grown in another, often human tumour cells in immunodeficient mice.

Series [11] concerns the target T2, Histone deacetylase 1. As to the kind of experiment: Potency index, ratio of SAHA IC50 to compound IC50 for recombinant human full length C-terminal His/flag-tagged HDAC1 expressed in baculovirus infected Sf9 insect cells.
In series [12] the test system is HCT-116. The series can be described thus: animal or person. The format is functional, Homo sapiens. To be noted: Mus musculus, HCT-116, ip, 72 h, read-out: TGI.
Series [13] deals with HCT-116. As to the kind of experiment: Antitumor activity against human HCT116 cells xenografted in BALB/C nude mouse assessed as tumor growth inhibition at 15 mg/kg, ip bid administered for 21 consecutive days measured every 3 days. The class given is functional. To be noted: HCT-116, ip, 72 h, read-out: TGI. A digest of the protocol:
as §2

For series [14], the system named is Mus musculus. The series can be described thus: Toxicity in BALB/C nude mouse xenografted with human HCT116 cells assessed as body weight loss at 15 mg/kg, ip bid administered for 21 consecutive days measured every 3 days. The class given is organism-based. The note with it: in vivo, 72 h. A digest of the protocol: as §2

T2 sequence (Q13547 whole entry): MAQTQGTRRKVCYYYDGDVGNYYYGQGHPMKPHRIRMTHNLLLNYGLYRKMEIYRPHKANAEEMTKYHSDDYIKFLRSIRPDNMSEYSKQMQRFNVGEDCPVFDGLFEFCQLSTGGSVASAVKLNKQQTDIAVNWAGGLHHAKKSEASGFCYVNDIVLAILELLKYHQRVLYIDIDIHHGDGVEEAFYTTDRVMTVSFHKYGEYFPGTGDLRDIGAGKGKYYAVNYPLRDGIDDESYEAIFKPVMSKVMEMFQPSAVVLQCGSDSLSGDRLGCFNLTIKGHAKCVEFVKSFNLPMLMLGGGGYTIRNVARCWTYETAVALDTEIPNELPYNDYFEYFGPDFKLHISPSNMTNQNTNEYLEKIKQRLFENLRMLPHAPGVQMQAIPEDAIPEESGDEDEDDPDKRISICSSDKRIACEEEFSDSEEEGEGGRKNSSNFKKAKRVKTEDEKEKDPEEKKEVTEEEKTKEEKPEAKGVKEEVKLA

By IC50 is commonly meant the concentration needed to halve the response being measured. Turning to `O=C(NO)c1ccc(CN(Cc2ccc(F)cc2)c2ncc(C(=O)NCCCn3ccnc3)s2)cc1`, the IC50 in series [1] was 0.014 µM; on Histone deacetylase 1 [2], 0.046 µM; in the series with HCT-116 [3], 99 µM; with A549, 7.3 µM; with HepG2, 79 µM.
Take `CC(C)CCN(CCCCCCC(=O)NO)c1ncc(C(=O)NCc2cccnc2)s1`: the IC50 in series [1] was determined as 0.22 µM; on Histone deacetylase 1 [2], 0.036 µM; in the series on HCT-116 [3], 12 µM; in the series on A549, 19 µM; with HepG2 it was 7 µM.
By ΔTm is commonly meant the shift of the melting midpoint relative to a reference. With `O=C(CCCCCCN(Cc1ccc(F)cc1)c1ncc(C(=O)NCCCn2ccnc2)s1)NO`, the IC50 in series [4] was 0.0041 µM; in series [5], 0.0062 µM; in series [1], 0.019 µM; at Histone deacetylase 1 [2] it was 0.036 µM; in the series with HCT-116 [3], 9.7 µM; in the series on A549 it was 9.7 µM. Besides, the IC50 in the series on HepG2 worked out at 9.4 µM; against Histone deacetylase 2 it was 0.033 µM; on Histone deacetylase 4, 21 µM; on Histone deacetylase 8 it was 0.351 µM. Besides, the ΔTm in series [6] came out at 7.36 °C. In addition, the inhibition result in [7] and in [8] was “Dose-dependent effect” each time. Also, the inhibition result in series [9] was “Active”.
As for `O=C(CCCCCCCN(Cc1ccc(F)cc1)c1ncc(C(=O)NCCCn2ccnc2)s1)NO`, the IC50 was determined as 0.018 µM in series [1]; 0.044 µM at Histone deacetylase 1 [2]; 63 µM in the series on HCT-116 [3]; 6.6 µM in the series on A549; 26 µM in the series on HepG2.
With `CC(C)CCN(CCCCCC(=O)NO)c1ncc(C(=O)NCCCn2ccnc2)s1`, the IC50 in [1] worked out at 0.02 µM; on Histone deacetylase 1 [2], 0.06 µM; in the series with HCT-116 [3] it was 85 µM; in the series with A549, 13 µM; in the series with HepG2, 106 µM.
As for `O=C(CCCCCCC(=O)Nc1ccccc1)NO` [VORINOSTAT], in the series on Mus musculus [10], the Activity result is reported as “Non-Toxic”.
In the case of `CC(C)CCN(CCCCCCC(=O)NO)c1ncc(C(=O)NCCCn2ccnc2)s1`, the half-maximal inhibitory concentration (IC50) in series [4] came to 0.00067 µM; in series [5], 0.00064 µM; in [1], 0.015 µM; on Histone deacetylase 1 [2], 0.002 µM; in the series with HCT-116 [3], 30 µM; in the series on A549, 5.2 µM. Moreover, the IC50 in the series on HepG2 was 24 µM; at Histone deacetylase 2, 0.0068 µM; at Histone deacetylase 4, 12 µM; on Histone deacetylase 8, 0.204 µM. Further, the ΔTm in series [6] is 3.01 °C. In addition, the Ratio IC50 at Histone deacetylase 1 [11] came to 10. The inhibition result in [7] and in series [8] was “Dose-dependent effect” throughout. In [9], the inhibition entry was “Active”. The inhibition in vivo at 25 mg/kg in the series on HCT-116 [12] was 42%. Moreover, in the series on Mus musculus [10], the Activity result was “Non-Toxic”.
In the case of `O=C(/C=C/c1cccnc1)NCCCCC1CCN(C(=O)c2ccccc2)CC1` [DAPORINAD], in the series on A549, it took 3.7 µM to reach half-maximal inhibition (IC50). Besides, the inhibition in vivo at 15 mg/kg with HCT-116 [13] is 39%. Also, in the series on Mus musculus [14], the Activity entry is given as “Non-Toxic”.
`O=C(CCCCCCN(Cc1ccc(F)cc1)c1ncc(C(=O)NCc2cccnc2)s1)NO`: the IC50 in series [1] stood at 0.47 µM; on Histone deacetylase 1 [2], 0.095 µM; with HCT-116 [3], 17 µM; in the series with A549, 22 µM; with HepG2, 14 µM.
Taken in the same sequence, the figures for `O=C(/C=C/c1ccc(CN(Cc2ccc(F)cc2)c2ncc(C(=O)NCCCn3ccnc3)s2)cc1)NO` were 0.014 µM, 0.091 µM, 83 µM, 2.7 µM and 13 µM.
Taken in the same sequence, the figures for `O=C(CCCCCN(Cc1ccc(F)cc1)c1ncc(C(=O)NCCCn2ccnc2)s1)NO` were 0.007 µM, 0.1 µM, 19 µM, 54 µM and 30 µM.
